Only some compounds are listed: those with a hit (about 3.3% of all), similar ones and a draw of the others.
ATG4B inh: blocks human ATG4B protease cleavage of LC3 substrate. Q9Y4P1. ATG4B cleavage of LC3-PLA2, NBD-HPC fluorescence, 1 h. inhibition, % at 8.33 µM. 0.51% of 340,000 active. AID 504462; in the data active = inhibition above about 40%
Granule exo inh: lytic granule exocytosis inhibition | TALL-104 LAMP-1 surface exposure, flow cytometry; cells stimulated with thapsigargin and PMA | 0.66% of 360,000 active | inhibition, % at 10 µM | AID 651702;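 active = inhibition above about 55%, limit read from the data; inconclusive = no clear call, values can overlap the other calls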
ABCB6 inh 2: blocks the human ABCB6 transporter. 0.19% of 360,000 active. fluorescence ratio to DMSO, % at 10 µM. K562-ABCB6 porphyrin accumulation, flow cytometry, 1 h; hits give low values;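 active = fluorescence ratio to DMSO below 75%, the collection mean minus 3 SD; inconclusive = too few cells collected in the well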;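 note: signal is porphyrin accumulated inside mitochondria; lower ratio means ABCB6 inhibition with less porphyrin fluorescence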
Target sequence (Q9NP58 whole entry, looked up): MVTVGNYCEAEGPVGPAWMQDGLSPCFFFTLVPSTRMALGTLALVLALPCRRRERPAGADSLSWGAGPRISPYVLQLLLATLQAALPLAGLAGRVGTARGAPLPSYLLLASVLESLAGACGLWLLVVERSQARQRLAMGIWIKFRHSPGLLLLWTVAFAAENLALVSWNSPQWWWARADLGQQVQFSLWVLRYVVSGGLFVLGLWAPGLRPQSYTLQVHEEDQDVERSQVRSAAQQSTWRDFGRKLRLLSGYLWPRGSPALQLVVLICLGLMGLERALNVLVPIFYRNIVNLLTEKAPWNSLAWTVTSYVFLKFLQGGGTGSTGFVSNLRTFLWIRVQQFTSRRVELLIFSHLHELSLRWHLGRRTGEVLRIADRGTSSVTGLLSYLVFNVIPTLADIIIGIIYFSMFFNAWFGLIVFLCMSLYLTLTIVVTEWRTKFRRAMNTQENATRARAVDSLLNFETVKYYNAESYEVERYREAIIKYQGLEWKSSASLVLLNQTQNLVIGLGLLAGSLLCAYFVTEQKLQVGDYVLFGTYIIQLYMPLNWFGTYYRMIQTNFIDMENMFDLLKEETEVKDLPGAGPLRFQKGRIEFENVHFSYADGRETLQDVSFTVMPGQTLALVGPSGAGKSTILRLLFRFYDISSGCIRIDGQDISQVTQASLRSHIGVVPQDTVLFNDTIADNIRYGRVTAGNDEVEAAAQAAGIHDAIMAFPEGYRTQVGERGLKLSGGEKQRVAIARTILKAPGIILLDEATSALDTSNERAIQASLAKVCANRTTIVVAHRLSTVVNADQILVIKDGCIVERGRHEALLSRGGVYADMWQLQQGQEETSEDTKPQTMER
Arrestin-AP2 inh: blocks beta-arrestin peptide binding to AP2 adaptin. inhibition, % at 10 µM. AID 504490. FITC-arrestin peptide / GST-AP2 beads, flow cytometry; AP2 beta2 appendage carries R879A mutation. 0.31% of 340,000 active;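 active = inhibition above a set limit, near 3 SD of compounds lacking own fluorescence, cut at about 54% in these data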
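test system = AP2 appendage R879A on GSH beads | buffer or medium = PBS plus Tween 20 (0.05%) and BSA (0.1%) | incubation = 12 min plus 1 h, RT | detection = bead flow cytometry, FITC channel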
Myeloid diff 2: promotes myeloid progenitor differentiation. ER-HoxA9 myeloid progenitors, lysozyme-GFP differentiation, flow cytometry. calls only at 10 µM. 1% of 360,000 active. AID 624256;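 active = normalized GFP-positive differentiation at or above the plate's own cutoff, the solvent-only control mean plus 3 SD; inconclusive = no clear call, values can overlap the other calls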;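 note: cells exposed to compound for four days before flow analysis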
NRP1-CendR mod: modulators of CendR peptide binding to human neuropilin-1. O14786. FAM-RPARPAR peptide binding to NRP-1, fluorescence polarization. inhibition, % at 25 µM. 0.85% of 360,000 active. AID 602438;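 active = inhibition or corrected inhibition above about 18%, plus a signal ratio from 0.5 to 1.5, limit read from the data, passing the limit was not always enough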
Myeloid diff: myeloid differentiation induction; shares compounds with Myeloid diff 2; 2% of 2,300 active; calls only; ER-HoxA9 myeloid progenitors, GFP/Mac1 double-positive flow;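 active = share of green or green-and-red cells above 9 and 9% in run 1 or 4 and 3% in run 2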
GFP autofluor: compound fluorescence in myeloid differentiation counter-screen; shares compounds with Myeloid diff 2; ER-HoxA9 myeloid progenitors, no estrogen, GFP autofluorescence flow cytometry; vehicle wells 0%, positive control 100%; fluorescence response, % (concentration not given with the values); 7.4% of 2,300 active; AID 651707;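 active = over 5% cells positive for green fluorescent reporter, or over 2% positive for both it and APC stain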
Of the large screens only hits and unclear results are named; the others gave an inactive call (follow-up assays come after a bar, where shown).

OCC1(CO)COC(CCc2ccccc2)=N1	none
Cc1cc(NC(=O)/C=C/c2ccccc2)c(C(C)C)cc1O	none
Cc1nc2ccccc2n1CC(O)COCC1CC=CCC1 (centres undefined)	Myeloid diff 2 active | Myeloid diff inactive | GFP autofluor inactive
Cc1cc(C)cc(NC(=O)CCN2CCCC2)c1	Myeloid diff 2 active | Myeloid diff inactive | GFP autofluor inactive
c1ccc(-n2cc(CN3CCC(N4CCOCC4)CC3)c(-c3ccc4c(c3)OCO4)n2)cc1	Myeloid diff 2 active | Myeloid diff inactive | GFP autofluor inactive
CCN/N=C(\Cc1nc2ccccc2[nH]1)c1ccccc1	none
COc1ccc(-c2nn3c(-c4cccc(C)c4)nnc3s2)cc1OC	none | Myeloid diff inactive | GFP autofluor inactive
CC(=O)c1ccc(S(=O)(=O)NCC(=O)N2CCN(C/C=C/c3ccccc3)CC2)cc1	none
Cc1ccc(C)c(S(=O)(=O)N2CCN(C(=O)CCC(=O)c3cc(C)sc3C)CC2)c1	Myeloid diff 2 active | Myeloid diff inactive | GFP autofluor inactive
O=C(Nc1ccccc1F)c1ccc([N+](=O)[O-])s1	Myeloid diff 2 active | Myeloid diff inactive | GFP autofluor inactive
CCCC1CCC(=NNC(=O)OC(C)(C)C)CC1 (centres undefined)	none
CC(C)C(C(=O)Nc1nccs1)N1C(=O)c2ccccc2C1=O (centres undefined)	none
COc1ccccc1NC(=O)c1ccc(NC(=O)CSc2nncn2C)cc1	none
COc1ccc(S(=O)(=O)N2CCN=C2SCc2cccc(C)c2)cc1	none
Cc1ccc(CNC(=O)[C@H](C)NC(=O)C2CCN(C(=O)[C@@H]3CCCN3C(=O)OC(C)(C)C)CC2)cc1	Myeloid diff 2 active | Myeloid diff inactive | GFP autofluor inactive
Cc1csc(-c2cc(C(=O)NCc3cc(C(F)(F)F)cc(C(F)(F)F)c3)n[nH]2)c1	Myeloid diff 2 active (no result: ATG4B inh, Arrestin-AP2 inh) | Myeloid diff inactive | GFP autofluor inactive
CN(C)C(=S)SCCn1c(N)nc(N(C)C)nc1=O	none
Oc1c(CN2CCOCC2)cc(-c2ccccc2)cc1CN1CCOCC1	none
CC1(C)CC(=O)C=C(Nc2ccc(C(=O)O)cc2)C1	Myeloid diff 2 active | Myeloid diff inactive | GFP autofluor inactive
CCN(CC)S(=O)(=O)c1ccc(N2CCOCC2)c(NC(=O)c2nn(C(C)C)c(=O)c3ccccc23)c1	none (no result: ATG4B inh, Arrestin-AP2 inh)
CCOC(=O)CC(=O)CSc1nc2ccccc2c(=O)n1-c1ccc(C(=O)NCCOC)cc1	none
C(=N\Nc1ncnc2nc[nH]c12)/c1cccs1	none
C[C@@H](NC(=O)Cn1cnc2c(OCc3ccccc3)ncnc21)c1cccc2ccccc12	none (no result: ATG4B inh)
O=C(Nc1ccc(Cc2nc3ccccc3s2)cc1)c1ccncc1	none (no result: Myeloid diff 2)
C=CCN1C(=O)C(Cc2ccc(C)cc2)S/C1=N/N=C/c1ccco1 (centres undefined)	none (no result: Myeloid diff 2) | Myeloid diff inactive | GFP autofluor inactive
CCNC(=S)N(CCc1c(C)[nH]c2ccc(C)cc12)Cc1cccs1	none
O=C(Nc1scc(-c2ccccc2)c1C(=O)O)c1ccccc1F	none
O=C(COC(=O)c1cncc(Br)c1)NCc1cccs1	none
CS(=O)(=O)c1ccccc1C(=O)Nc1cc2c(cc1C(=O)O)OCCCO2	none
NNC(=O)c1ccc(COc2ccc3ccccc3c2)o1	Myeloid diff 2 active | Myeloid diff inactive | GFP autofluor inactive
CCOc1ccc(OCc2ccc(C(=O)NN)o2)cc1	Myeloid diff 2 active | Myeloid diff inactive | GFP autofluor inactive
COc1ccccc1C(=O)N/C(=C/c1ccc2c(c1)OCO2)C(=O)Nc1ccc(C(=O)O)cc1	none
CC(NC(=O)c1ccc(F)cc1Cl)C1CC2CCC1C2 (centres undefined)	none
O=C(NCc1ccccc1Cl)C1=CC=CN2CCS(=O)(=O)N=C12	none
Cc1ccc(S(=O)(=O)N2C[C@H]3C(=O)C[C@@H](c4ccccc4)N(S(=O)(=O)c4ccccc4[N+](=O)[O-])[C@H]3C[C@H]2c2ccccc2)cc1	Myeloid diff 2 active (no result: ATG4B inh, Arrestin-AP2 inh) | Myeloid diff inactive | GFP autofluor inactive
Cn1c(C(=O)NCCN2CCOCC2)cc2c(=O)n(C)c3ccccc3c21	none | Myeloid diff inactive | GFP autofluor inactive
COc1cccc(NC(=O)Cn2c(=O)n(-c3cc(OC)c(OC)c(OC)c3)c(=O)c3ccccc32)c1	none
CCn1c(=O)c(=O)n(CC)c2cc(S(=O)(=O)Nc3cccc(OC)c3)ccc21	Myeloid diff 2 active | Myeloid diff inactive | GFP autofluor inactive
CC(C)CC(c1nnnn1C1CCCC1)N1CCN(C(=O)c2ccco2)CC1 (centres undefined)	Myeloid diff 2 active | Myeloid diff inactive | GFP autofluor inactive
CC(C)(C)c1nnc(NC(=O)Nc2ccc(Cl)cc2)s1	Myeloid diff 2 active | Myeloid diff inactive | GFP autofluor inactive
CCOC(=O)N1CCN(c2ccc(Cl)c(Cl)c2)CC1	Myeloid diff 2 active | Myeloid diff inactive | GFP autofluor inactive
Cc1nnc(NC(=O)CCn2c(=O)oc3ccccc32)s1	none
COc1ccc(C(=O)/C=C/c2ccccc2)c(OC)c1	none
COc1cc(COCC(O)CN2CCN(CCN3C(=O)c4cccc5cccc(c45)C3=O)CC2)cc(OC)c1OC (centres undefined)	Myeloid diff 2 active | Myeloid diff inactive | GFP autofluor inactive
Cc1ccc(C(C(=O)NC2CCCC2)N(C(=O)Cc2cccs2)c2cccc(C)c2C)o1 (centres undefined)	none | Myeloid diff inactive | GFP autofluor inactive
CCN(CC)C(=O)C1=C(C)N(CCCN2CCCC2=O)C(=O)C(CC(=O)NCc2ccco2)C1 (centres undefined)	none (no result: ATG4B inh, Arrestin-AP2 inh) | Myeloid diff inactive | GFP autofluor inactive
COCCN1C(=O)N[C@@H](c2cccc(C(F)(F)F)c2)[C@@H](C(=O)OC)[C@H]1C	none
COc1ccccc1Cc1c(C(C)(C)C)nc2c3ccccc3ccn12	Myeloid diff 2 active (no result: ATG4B inh, Arrestin-AP2 inh) | Myeloid diff inactive | GFP autofluor inactive
COc1ccc(OC(C)C(=O)N(C)Cc2nc(-c3cccc(C)c3)no2)cc1 (centres undefined)	none

High-throughput results deposited in PubChem by several laboratories.
